Among all 320,000 compounds or so, about 380 (0.12%) were called active.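 How the source made its calls: active means percent inhibition above the cutoff of mean plus 3 SD of all tested compounds, set per screening campaign (cut at about 20% in these data); inactive means the rest.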 The sample as a whole holds a higher share of actives than the screen did.
Target: Photoreceptor-specific nuclear receptor (Homo sapiens) (UniProt Q9Y5X4)
Experiment: inhibitors of NR2E3-RetCOR corepressor binding, primary screen, NR2E3 agonist project, biochemical, TR-FRET, GST-NR2E3, biotin-RetCOR (AID 2300);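 further: 0% = DMSO wells and 100% = biotin wells as full block of FRET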
Conditions: 1536-well, at 4.78 µM, stronger effect = higher value
Outline: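 Test system: GST-NR2E3 and biotin-RetCOR proteins | Quantity: 1.35 nM GST-tagged NR2E3 final | Medium: Tris pH 7.5 | Also added: 7 nM biotin-RetCOR | Dosing: Compound at 4.8 µM, single dose | Timing: 5 h at 4 °C | Detection: Time-resolved FRET | Read-out basis: Percent inhibition | Benchmarks: Biotin wells as high control, 0.6% DMSO wells as low control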

Chain of Photoreceptor-specific nuclear receptor (Homo sapiens) (Q9Y5X4 whole entry, looked up): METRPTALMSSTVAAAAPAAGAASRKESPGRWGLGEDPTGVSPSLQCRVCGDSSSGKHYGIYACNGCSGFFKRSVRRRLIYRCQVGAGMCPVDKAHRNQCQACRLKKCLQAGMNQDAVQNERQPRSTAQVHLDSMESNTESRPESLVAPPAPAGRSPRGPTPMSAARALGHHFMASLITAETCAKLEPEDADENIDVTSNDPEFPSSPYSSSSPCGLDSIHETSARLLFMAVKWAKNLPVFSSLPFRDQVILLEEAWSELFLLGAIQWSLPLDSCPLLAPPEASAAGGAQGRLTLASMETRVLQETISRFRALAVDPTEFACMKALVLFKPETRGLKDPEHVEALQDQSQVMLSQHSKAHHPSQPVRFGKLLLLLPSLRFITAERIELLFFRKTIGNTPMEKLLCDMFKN

Row | SMILES | inhibition of corepressor binding
1 | CC(=O)c1cccc(NC(=O)CN2C(=O)c3cccnc3Oc3ccc(Cl)cc32)c1 | 1.24% (inactive)
2 | CC(NC(=O)c1ccc(S(=O)(=O)Nc2ccccc2)cc1)c1ccc(S(N)(=O)=O)cc1 (stereo not given) | 2.43% (inactive)
3 | C=C1c2c(Cl)ccc(O)c2C(O)=C2C(=O)[C@]3(O)C(O)=C(C(N)=O)C(=O)[C@@H](N(C)C)[C@@H]3[C@@H](O)C12 (stereo not given in full) | 3.15% (inactive)
4 | CC(=O)Nc1ccc(N2CCOCC2)c(C(=O)Nc2cccc(C)c2)c1 | 0.26% (inactive)
5 | CN(CC(=O)NCc1ccc2c(c1)OCO2)CC(=O)Nc1ccc(F)c(F)c1F | 1.07% (inactive)
6 | COc1cc([C@H](Cc2ccccc2)NC(C)=O)oc(=O)c1 | -1.34% (inactive)
7 | Cc1ccc(CN2CCN(Cc3ccc(OCCO)cc3)CC2CCO)o1 (stereo not given) | 3.85% (inactive)
8 | COC(=O)C1=NN(c2ccccc2)C2C(=O)N(c3ccccc3OC)C(=O)C12 (stereo not given) | -1.01% (inactive)
9 | Cc1nc(N2CCOCC2)c2c(C)c(C(=O)Nc3ccc(C(F)(F)F)cc3)sc2n1 | -0.86% (inactive)
10 | COc1cccc(N2C(=O)CN(Cc3ccccc3)C2=S)c1 | -3.57% (inactive)
11 | C/C(=C\c1ccco1)CN1CCC(N2CCC(C(=O)N3CCOCC3)CC2)CC1 | -0.38% (inactive)
12 | CC(=O)Nc1sc2c(c1C(c1cccc(F)c1)N1CCN(CCO)CC1)CCCC2 (stereo not given) | 2.91% (inactive)
13 | O=C(COC(=O)c1ccc(F)cc1F)Nc1ncccn1 | 8.41% (inactive)
14 | CC(C)CCNC(=O)C1CCCN(S(=O)(=O)c2ccc(F)cc2)C1 (stereo not given) | 2.4% (inactive)
15 | Cc1cc(NC(=O)Nc2ccccc2[N+](=O)[O-])no1 | 0.41% (inactive)
16 | COc1cc(C(F)(F)F)c(C(=O)N(C)c2ccc(Cl)cc2)cn1 | -2.07% (inactive)
17 | CCCOC(=O)c1c(NC(=O)c2cnn3c2NC(c2ccccc2)CC3C(F)(F)F)sc2c1CCCC2 (stereo not given) | 0.87% (inactive)
18 | N#C/C(C(=S)Nc1ccccc1)=C1/NN=C(N2CCOCC2)N1c1ccccc1 | -1.05% (inactive)
19 | O=C(COc1ccc2c3c(c(=O)oc2c1)CCCC3)NCC(O)c1ccccc1 (stereo not given) | 1.28% (inactive)
20 | COc1cccc(-n2c(=S)[nH]c3c(oc4ccccc43)c2=O)c1 | 29.2% (active)
21 | O=C(OCC1O[C@@H](OC(=O)c2cc(O)c(O)c(O)c2)[C@@H](OC(=O)c2cc(O)c(O)c(O)c2)[C@@H](OC(=O)c2cc(O)c(O)c(O)c2)[C@@H]1OC(=O)c1cc(O)c(O)c(O)c1)c1cc(O)c(O)c(O)c1 (stereo not given in full) | 11.9% (inactive)
22 | CC(=O)COc1ccc2c(-c3ccccc3)cc(=O)oc2c1 | 3.24% (inactive)
23 | Cc1cccc(NC(=O)c2sc3nc(N4CCOCC4)c4c(c3c2N)CCCC4)c1 | 27.8% (active)
24 | COc1ccc(NC(=O)CSc2nnc(Cc3ccccc3)c(=O)n2N)cc1 | -3.17% (inactive)
25 | CN(C(=O)CSc1nnc(-c2ccc(C(C)(C)C)cc2)n1C)C1CCS(=O)(=O)C1 (stereo not given) | -0.57% (inactive)
26 | O=C(Oc1ccccc1)Oc1ccc2c(c1)oc(=O)c1ccccc12 | 26% (active)
27 | Cc1ccccc1C(CC(=O)c1cccs1)C(C#N)C#N (stereo not given) | 3.7% (inactive)
28 | CC(=O)N1CCSc2ccc(S(=O)(=O)N3CCC(C)CC3)cc21 | -0.82% (inactive)

Row | SMILES | inhibition of corepressor binding
29 | COc1ccc(/C=C/C(=O)NC(=S)N2CCCC(C(N)=O)C2)cc1 (stereo not given) | 3.08% (inactive)
30 | Cc1ccn2c(c1)nc(=O)c1cc(S(=O)(=O)N3CCC(C)CC3)ccc12 | 2.72% (inactive)
31 | CCCOc1ccc(C2C(C(=O)c3ccc(C)o3)=C(O)C(=O)N2CCCn2ccnc2)cc1 (stereo not given) | 11.4% (inactive)
32 | NC(=S)c1ccc(C(N)=S)o1 | 2.26% (inactive)
33 | C/C(=N/NC(=O)CSc1ccccn1)c1ccc([N+](=O)[O-])cc1 | 3.53% (inactive)
34 | C=CCn1c(SCc2ccc(Cl)c(Cl)c2)nnc1C(CO)NC(=O)c1ccc(OC)cc1 (stereo not given) | -1.93% (inactive)
35 | O=C(CNC(=O)c1ccc(Br)o1)NCC1CCCO1 (stereo not given) | 1.48% (inactive)
36 | COc1cc(C2C3C(=O)N(c4ccccc4)C(=O)C3ON2c2ccccc2)ccc1O (stereo not given) | 1.53% (inactive)
37 | C=CCOc1cccc(C2C(C(=O)c3ccc(C)o3)=C(O)C(=O)N2c2nnc(C)s2)c1 (stereo not given) | 14.1% (inactive)
38 | CCC(CC)C(=O)Nc1c2c(nn1-c1ccc(C)cc1)CS(=O)(=O)C2 | 0.73% (inactive)
39 | Cc1coc2c(O)cc3c(c12)OC1(N2CCCCC2)C(=O)NCCCC31 (stereo not given) | -2.68% (inactive)
40 | Cc1ccc(N2C(=O)C(CC(=O)Nc3cccc(F)c3)N(CCc3ccncc3)C2=O)cc1 (stereo not given) | -1.41% (inactive)
41 | O=C(Nc1ccccc1Cl)NC1(C(=O)N2CCOCC2)CCCCC1 | 1.2% (inactive)
42 | COC(=O)[C@]1(C)N[C@H](c2ccc(-c3ccc(Cl)c(Cl)c3)cc2)[C@@H]2C(=O)N(C)C(=O)[C@@H]21 | -0.27% (inactive)
43 | Cn1c(=O)c(=O)n(C)c2cc(S(=O)(=O)CCC(=O)N3CCCCC3)ccc21 | 1.89% (inactive)
44 | CCc1nn(CCCC(=O)NCc2ccc(C)cc2)c(=O)c2cc3occc3n12 | 1.62% (inactive)
45 | CCOc1ccc(C(=O)Nc2cc(Cl)ccc2-n2cncn2)cc1OC | 1.32% (inactive)
46 | C=CCOc1cccc(C2C(C(=O)c3ccc(C)o3)=C(O)C(=O)N2CCCn2ccnc2)c1 (stereo not given) | 25.8% (active)
47 | CCOc1ccccc1Nc1ccc(C(=O)O)cc1[N+](=O)[O-] | 0.59% (inactive)
48 | CSc1sc(C)cc1C1C(C#N)=C(N)N(c2cccnc2)C2=C1C(=O)CCC2 (stereo not given) | 0.82% (inactive)
49 | C[C@H](NC(=O)c1nc[nH]c1C(=O)NCC(=O)OC(C)(C)C)c1ccccc1 | -2.19% (inactive)
50 | CN(Cc1ccccc1Cl)C(=O)C1CCC(=O)N(CCc2cccc(F)c2)C1 (stereo not given) | -0.98% (inactive)
51 | Cc1ccccc1NC(=O)COc1cccc2c1CCNC2=O | -2.78% (inactive)
52 | COCC(=O)N1CCCC(C(=O)c2ccc(C(F)(F)F)cc2)C1 (stereo not given) | 3.84% (inactive)
53 | COCCNC(=O)CN1C(=O)CSc2ncccc21 | 4.79% (inactive)
54 | Cc1ccc(CN2CCN(c3ccccc3Cl)CC2)o1 | 0.07% (inactive)
55 | COc1cccc(-n2cc(C(=O)O)c3ccccc3c2=O)c1 | 3.78% (inactive)

Reference: PubChem BioAssay AID2300 (The Scripps Research Institute Molecular Screening Center, 2010)
